Experimental data as given in ChEMBL document CHEMBL2396525, “Synthesis and anti-HCMV activity of 1-[ω-(phenoxy)alkyl]uracil derivatives and analogues thereof” (Bioorg Med Chem, 2013).
Activity calls are given as the source filed them. The rule behind the calls is not given here.

Legend:
[1] = tested on: Human immunodeficiency virus 1; experiment: Antiviral activity against HIV1 3B infected in human CEM cells assessed as inhibition of virus-induced giant cell formation after 4 to 5 days; assay type: functional, organism-based; details: CCRF-CEM
Procedure, shortened: (§1)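 CEM cells at about 3 × 10^5 cells/mL were infected with 100 CCID50 of HIV per mL, with compound dilutions present. They were incubated 4–5 days at 37 °C in humidified CO2, and syncytia were scored microscopically. EC50 is the concentration that inhibits giant cell formation by 50%.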

Vaccinia virus = experiment: Antiviral activity against Vaccinia virus Lederle; assay type: functional, organism-based; details: Orthopoxvirus vaccinia
Human betaherpesvirus 5 [2] = experiment: Antiviral actiivty against Human herpesvirus 5 AD169 infected in HEL assessed as reduction of virus-induced plaque formation; assay type: functional, organism-based; details: Human betaherpesvirus 5, AD169
Procedure, shortened: (§2)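 HCMV strains AD-169 and Davis were tested on confluent human embryonic lung fibroblast monolayers infected with 100 PFU in the presence of serial compound concentrations. Plaques were counted once formation was complete in untreated infected controls. EC50 is the concentration that cuts plaque formation by 50%.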

[3] = Cytotoxicity against HEL assessed as minimum cytotoxic concentration required to cause microscopically detectable alteration in cell morphology; assay type: cell-based; details: human, HEL cells
Human alphaherpesvirus 1 [4] = experiment: Antiviral activity against Herpes simplex virus type 1 KOS; assay type: functional, organism-based
Procedure, shortened: (§3)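 Confluent HEL, Vero, HeLa or MDCK cell cultures were inoculated with 100 CCID50 of virus alongside varying compound concentrations. Cytopathicity was scored when it reached completion in untreated virus controls. EC50 is the concentration that reduces virus-induced cytopathogenicity by 50%.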

[5] = tested on: Vesicular stomatitis virus; experiment: Antiviral activity against Vesicular stomatitis virus; assay type: functional, organism-based
Human betaherpesvirus 5 [6] = experiment: Antiviral actiivty against Human herpesvirus 5 Davis infected in HEL assessed as reduction of virus-induced plaque formation; assay type: functional, organism-based; details: Human betaherpesvirus 5, Davis; procedure, shortened: as §2
Influenza B virus = experiment: Antiviral activity against Influenza B virus; assay type: functional, organism-based
Procedure, shortened: (§4)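 The assay was a cell-based cytopathicity inhibition test on confluent monolayers with serial compound dilutions. EC50 was the concentration that reduced virus-induced cytopathicity by 50%.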

[7] = tested on: Human immunodeficiency virus 2; experiment: Antiviral activity against HIV2 ROD infected in human CEM cells assessed as inhibition of virus-induced giant cell formation after 4 to 5 days; assay type: functional, organism-based; details: ISOLATE ROD, CCRF-CEM; procedure, shortened: as §1
Influenza A virus [8] = experiment: Antiviral activity against Influenza virus A virus H1N1; assay type: functional, organism-based; procedure, shortened: as §4
HEL = experiment: Cytotoxicity against HEL; assay type: cell-based; details: human
Feline coronavirus = experiment: Antiviral activity against Feline coronavirus; assay type: functional, organism-based
Sindbis virus = experiment: Antiviral activity against Sindbis virus; assay type: functional, organism-based; procedure, shortened: as §3
Human alphaherpesvirus 3 [9] = experiment: Antiviral activity against Varicella-zoster virus OKA; assay type: functional; details: strain Oka vaccine
Procedure, shortened: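 Confluent cell monolayers were infected with 10 or 100 PFU of VZV in the presence of serial compound dilutions. Plaque formation was recorded once untreated infected controls reached completion. EC50 was the concentration that reduced plaque formation by 50%.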

[10] = tested on: Respiratory syncytial virus; experiment: Antiviral activity against Respiratory syncytial virus Long; assay type: functional, organism-based; procedure, shortened: as §3
Influenza A virus [11] = experiment: Antiviral activity against Influenza virus A virus H3N2; assay type: functional, organism-based; procedure, shortened: as §4
Punta Toro virus = experiment: Antiviral activity against Punta Toro virus; assay type: functional, organism-based; procedure, shortened: as §3
Human alphaherpesvirus 1 [12] = experiment: Antiviral activity against thymidine kinase deficient acyclovir-resistant Herpes simplex virus type 1 KOS; assay type: functional, organism-based
Human alphaherpesvirus 2 [13] = experiment: Antiviral activity against Herpes simplex virus type 2 G; assay type: functional, organism-based; details: strain G; procedure, shortened: as §3
Human alphaherpesvirus 2 [14] = experiment: Antiviral activity against Herpes simplex virus type 2 Lyons; assay type: functional, organism-based; procedure, shortened: as §3
Human alphaherpesvirus 3 [15] = experiment: Antiviral activity against Varicella-zoster virus YS; assay type: functional, organism-based
Procedure, shortened: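 VZV was assayed by plaque formation. Confluent cell cultures received 10 or 100 PFU with varying compound concentrations, and plaques were recorded once complete in untreated infected controls. EC50 is the concentration that reduces plaque formation by 50%.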

[16] = tested on: Mammalian orthoreovirus 1; experiment: Antiviral activity against Reovirus-1; assay type: functional, organism-based; procedure, shortened: as §3
Human respirovirus 3 = experiment: Antiviral activity against Parainfluenza virus 3; assay type: functional, organism-based; procedure, shortened: as §3
Coxsackievirus B4 = experiment: Antiviral activity against Coxsackie B4 virus; assay type: functional, organism-based; procedure, shortened: as §3

Compound | Activity [1] | Activity (Vaccinia virus) | EC50 (Human betaherpesvirus 5 [2]) [µM] | MCC [3] [µM] | Activity (Human alphaherpesvirus 1 [4]) | Activity [5] | EC50 (Human betaherpesvirus 5 [6]) [µM] | Activity (Influenza B virus) | Activity [7] | Activity (Influenza A virus [8]) | Activity (Feline coronavirus) | Activity (Sindbis virus) | Activity (Human alphaherpesvirus 3 [9]) | Activity [10] | Activity (Influenza A virus [11]) | Activity (Punta Toro virus) | Activity (Human alphaherpesvirus 1 [12]) | Activity (Human alphaherpesvirus 2 [13]) | Activity (Human alphaherpesvirus 2 [14]) | Activity (Human alphaherpesvirus 3 [15]) | other results
Cc1cccc(OCCCCCn2ccc(=O)[nH]c2=O)c1 | inactive | inactive | 45 | > 100 | inactive | inactive | 55 | inactive | inactive | inactive | inactive | inactive | inactive | inactive | inactive | inactive | inactive | inactive | inactive | inactive | CC50 (HEL): > 100 µM; Activity [16]: inactive; Activity (Human respirovirus 3): inactive; Activity (Coxsackievirus B4): inactive
O=c1ccn(CCCCCOc2ccc(-c3ccccc3)cc2)c(=O)[nH]1 | inactive | inactive | > 20 | 100 | inactive | inactive | 54 | inactive | inactive | inactive | inactive | inactive | inactive | inactive | inactive | inactive | inactive | inactive | inactive | inactive | Activity [16]: inactive; Activity (Human respirovirus 3): inactive; Activity (Coxsackievirus B4): inactive
O=c1ccn(CCCCCOc2ccc(Br)cc2)c(=O)[nH]1 | inactive | inactive | 9.4 | 100 | inactive | inactive | 12 | inactive | inactive | inactive | inactive | inactive | inactive | inactive | inactive | inactive | inactive | inactive | inactive | inactive | CC50 (HEL): > 100 µM; Activity [16]: inactive; Activity (Human respirovirus 3): inactive; Activity (Coxsackievirus B4): inactive
CC(C)c1ccc(OCCCCCn2ccc(=O)[nH]c2=O)cc1 | inactive | inactive | 25 | 100 | inactive | inactive | 15 | inactive | inactive | inactive | inactive | inactive | inactive | inactive | inactive | inactive | inactive | inactive | inactive | inactive | CC50 (HEL): > 100 µM; Activity [16]: inactive; Activity (Human respirovirus 3): inactive; Activity (Coxsackievirus B4): inactive
O=c1ccn(CCCCCOc2ccc(Cl)cc2)c(=O)[nH]1 | inactive | inactive | > 100 | > 100 | inactive | inactive | > 100 | inactive | inactive | inactive | inactive | inactive | inactive | inactive | inactive | inactive | inactive | inactive | inactive | inactive | Activity [16]: inactive; Activity (Human respirovirus 3): inactive; Activity (Coxsackievirus B4): inactive
Nc1nc(O)c2ncn(COC(CO)CO)c2n1 [GANCICLOVIR] |  |  |  | 394 |  |  | 8.3 |  |  |  |  |  |  |  |  |  |  |  |  |  | CC50 (HEL): 200 µM
O=c1ccn(CCCCCOc2ccc([N+](=O)[O-])cc2)c(=O)[nH]1 | inactive | inactive | > 4 | 20 | inactive | inactive | > 4 | inactive | inactive | inactive | inactive | inactive | inactive | inactive | inactive | inactive | inactive | inactive | inactive | inactive | Activity [16]: inactive; Activity (Human respirovirus 3): inactive; Activity (Coxsackievirus B4): inactive
O=C(O)c1ccc(OCCCCCn2ccc(=O)[nH]c2=O)cc1 | inactive | inactive | > 100 | > 100 | inactive | inactive | > 100 | inactive | inactive | inactive | inactive | inactive | inactive | inactive | inactive | inactive | inactive | inactive | inactive | inactive | Activity [16]: inactive; Activity (Human respirovirus 3): inactive; Activity (Coxsackievirus B4): inactive
O=c1ccn(CCCOc2ccc(Br)cc2)c(=O)[nH]1 | inactive | inactive | > 100 | > 100 | inactive | inactive | > 100 | inactive | inactive | inactive | inactive | inactive | inactive | inactive | inactive | inactive | inactive | inactive | inactive | inactive | Activity [16]: inactive; Activity (Human respirovirus 3): inactive; Activity (Coxsackievirus B4): inactive
O=c1ccn(CCCCOc2ccc(Br)cc2)c(=O)[nH]1 | inactive | inactive | > 20 | 100 | inactive | inactive | > 20 | inactive | inactive | inactive | inactive | inactive | inactive | inactive | inactive | inactive | inactive | inactive | inactive | inactive | Activity [16]: inactive; Activity (Human respirovirus 3): inactive; Activity (Coxsackievirus B4): inactive
Nc1ccn(C[C@@H](CO)OCP(=O)(O)O)c(=O)n1 [CIDOFOVIR] |  |  | 1.3 | 317 |  |  | 1.1 |  |  |  |  |  |  |  |  |  |  |  |  |  | CC50 (HEL): 161 µM
O=c1ccn(CCCCCCOc2ccc(Br)cc2)c(=O)[nH]1 | inactive | inactive | > 4 | 20 | inactive | inactive | > 4 | inactive | inactive | inactive | inactive | inactive | inactive | inactive | inactive | inactive | inactive | inactive | inactive | inactive | Activity [16]: inactive; Activity (Human respirovirus 3): inactive; Activity (Coxsackievirus B4): inactive
